Converted amounts (≈) assume the structure as drawn.
Tests used:
Assay type in all cases: functional
Staphylococcus aureus [1] = assay: Antibacterial activity against Staphylococcus aureus ATCC 6538P after 24 hrs by two-fold serial dilution method relative to ampicillin
Staphylococcus aureus [2] = assay: Antibacterial activity against Staphylococcus aureus ATCC 6538P after 24 hrs by two-fold serial dilution method
Method in brief: (§1)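 Two-fold serial broth dilution in sterile nutrient broth at 500, 250, 125, 62.5, 31.25, 15.63, 7.82 and 3.91 µg/ml, with dimethylformamide ≤2.5%. Organisms were pre-grown 24 h in broth, and 0.1 ml inoculum was added per 5 ml tube. Tubes were incubated at 37°C, 24 h for bacteria and 48 h for fungi. MIC was taken as the lowest concentration giving no turbidity.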

Candida albicans [3] = assay: Antifungal activity against Candida albicans ATCC 2091 assessed as diameter of inhibition zone at 1 mg/ml after 48 hrs by cup diffusion method (reference value: 22 mm); conditions: ATCC 2091, 48 h, read-out: DIZ
Shigella flexneri [4] = assay: Antibacterial activity against Shigella flexneri ATCC 15391 assessed as diameter of inhibition zone at 1 mg/ml after 24 hrs by cup diffusion method (reference value: 17 mm); conditions: ATCC 15391, 24 h, read-out: DIZ
Staphylococcus aureus [5] = assay: Antibacterial activity against Staphylococcus aureus ATCC 6538P assessed as diameter of inhibition zone at 1 mg/ml after 24 hrs by cup diffusion method (reference value: 15 mm); conditions: read-out: DIZ
Pseudomonas aeruginosa [6] = assay: Antibacterial activity against Pseudomonas aeruginosa ATCC 9027 assessed as diameter of inhibition zone at 1 mg/ml after 24 hrs by cup diffusion method (reference value: 16 mm); conditions: ATCC 9027, 24 h, read-out: DIZ
NCI/ADR-RES = assay: Cytotoxicity against human NCI/ADR-RES cells assessed as growth inhibition at 10 uM; conditions: read-out: GI
Method in brief: (§2)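 Single-dose screen on human tumour cell lines. Growth of treated cells is expressed as percent of untreated growth, plotted as a mean graph, and reported as percent growth inhibition.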

HCC 2998 = assay: Cytotoxicity against human HCC2998 cells assessed as growth inhibition at 10 uM; conditions: read-out: GI
Shigella flexneri [7] = assay: Antibacterial activity against Shigella flexneri ATCC 15391 after 24 hrs by two-fold serial dilution method relative to ofloxacin
Shigella flexneri [8] = assay: Antibacterial activity against Shigella flexneri ATCC 15391 after 24 hrs by two-fold serial dilution method; conditions: ATCC 15391, 24 h; method in brief: as §1
NCI-H23 = assay: Cytotoxicity against human NCI-H23 cells assessed as growth inhibition at 10 uM; conditions: read-out: GI; method in brief: as §2
Pseudomonas aeruginosa [9] = assay: Antibacterial activity against Pseudomonas aeruginosa ATCC 9027 after 24 hrs by two-fold serial dilution method; conditions: ATCC 9027, 24 h; method in brief: as §1
UO-31 = assay: Cytotoxicity against human UO31 cells assessed as growth inhibition at 10 uM; conditions: read-out: GI
Method in brief: (§3)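 Single-dose screen in a sixty-cell human tumour line panel; percent growth of treated cells relative to untreated was read and reported as percentage growth inhibition, shown as a mean graph. Compounds meeting the threshold inhibition criteria went on to five-dose testing.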

OVCAR-8 = assay: Cytotoxicity against human OVCAR8 cells assessed as growth inhibition at 10 uM; conditions: read-out: GI; method in brief: as §2
RPMI-8226 = assay: Cytotoxicity against human RPMI8226 cells assessed as growth inhibition at 10 uM; conditions: read-out: GI; method in brief: as §2
CCRF-CEM = assay: Cytotoxicity against human CCRF-CEM cells assessed as growth inhibition at 10 uM; conditions: read-out: GI
Pseudomonas aeruginosa [10] = assay: Antibacterial activity against Pseudomonas aeruginosa ATCC 9027 after 24 hrs by two-fold serial dilution method relative to ofloxacin
T47D = assay: Cytotoxicity against human T47D cells assessed as growth inhibition at 10 uM; conditions: read-out: GI; method in brief: as §2
PC-3 = assay: Cytotoxicity against human PC3 cells assessed as growth inhibition at 10 uM; conditions: read-out: GI; method in brief: as §2
MCF7 = assay: Cytotoxicity against human MCF7 cells assessed as growth inhibition at 10 uM; conditions: read-out: GI; method in brief: as §2
TK-10 = assay: Cytotoxicity against human TK10 cells assessed as growth inhibition at 10 uM; conditions: read-out: GI; method in brief: as §3
CAKI-1 = assay: Cytotoxicity against human Caki1 cells assessed as growth inhibition at 10 uM; conditions: read-out: GI
A498 = assay: Cytotoxicity against human A498 cells assessed as growth inhibition at 10 uM; conditions: read-out: GI
SK-OV-3 = assay: Cytotoxicity against human SKOV3 cells assessed as growth inhibition at 10 uM; conditions: read-out: GI; method in brief: as §2
IGROV-1 = assay: Cytotoxicity against human IGROV1 cells assessed as growth inhibition at 10 uM; conditions: read-out: GI
UACC-62 = assay: Cytotoxicity against human UACC62 cells assessed as growth inhibition at 10 uM; conditions: read-out: GI; method in brief: as §3
SK-MEL-2 = assay: Cytotoxicity against human SK-MEL-2 cells assessed as growth inhibition at 10 uM; conditions: read-out: GI; method in brief: as §2
M14 = assay: Cytotoxicity against human M14 cells assessed as growth inhibition at 10 uM; conditions: read-out: GI
Malme-3M = assay: Cytotoxicity against human MALME-3M cells assessed as growth inhibition at 10 uM; conditions: read-out: GI
SNB-75 = assay: Cytotoxicity against human SNB75 cells assessed as growth inhibition at 10 uM; conditions: read-out: GI; method in brief: as §2
SF-295 = assay: Cytotoxicity against human SF295 cells assessed as growth inhibition at 10 uM; conditions: read-out: GI; method in brief: as §2
NCI-H522 = assay: Cytotoxicity against human NCI-H522 cells assessed as growth inhibition at 10 uM; conditions: read-out: GI; method in brief: as §2
NCI-H460 = assay: Cytotoxicity against human NCI-H460 cells assessed as growth inhibition at 10 uM; conditions: read-out: GI; method in brief: as §2
HOP-92 = assay: Cytotoxicity against human HOP92 cells assessed as growth inhibition at 10 uM; conditions: read-out: GI
HOP-62 = assay: Cytotoxicity against human HOP62 cells assessed as growth inhibition at 10 uM; conditions: read-out: GI
[11] = Cytotoxicity against human EKVX cells assessed as growth inhibition at 10 uM; conditions: read-out: GI
SR = assay: Cytotoxicity against human SR cells assessed as growth inhibition at 10 uM; conditions: read-out: GI; method in brief: as §2
Candida albicans [12] = assay: Antifungal activity against Candida albicans ATCC 2091 after 48 hrs by two-fold serial dilution method; conditions: ATCC 2091, 48 h; method in brief: as §1
Candida albicans [13] = assay: Antifungal activity against Candida albicans ATCC 2091 after 48 hrs by two-fold serial dilution method relative to clotrimazole

Q: Which Activity (Staphylococcus aureus [1]) does the source give for `CSc1nc(-c2ccco2)c(C#N)c(=O)n1C` here?
A: 50%

Q: And the MIC (Staphylococcus aureus [2])?
A: 125 µg/mL (≈ 506 µM)

Q: And the zone of inhibition at 1000 µg/mL (Candida albicans [3])?
A: 22 mm

Q: What about the zone of inhibition at 1000 µg/mL (Shigella flexneri [4]) of the same molecule?
A: 17 mm

Q: What about the zone of inhibition at 1000 µg/mL (Staphylococcus aureus [5]) of the same molecule?
A: 19 mm

Q: And the zone of inhibition at 1000 µg/mL (Pseudomonas aeruginosa [6])?
A: 17 mm

Q: And the inhibition of growth at 10 µM (NCI/ADR-RES)?
A: 48.8%

Q: And the inhibition of growth at 10 µM (HCC 2998)?
A: 98.4%

Q: Which results are given for `Cn1c(NN)nc(-c2ccco2)c(C#N)c1=O`?
A: Activity (Shigella flexneri [7]): 60%; MIC (Shigella flexneri [8]): 125 µg/mL (≈ 541 µM); zone of inhibition at 1000 µg/mL (Candida albicans [3]): 22 mm; zone of inhibition at 1000 µg/mL (Shigella flexneri [4]): 20 mm; zone of inhibition at 1000 µg/mL (Staphylococcus aureus [5]): 15 mm; zone of inhibition at 1000 µg/mL (Pseudomonas aeruginosa [6]): 16 mm; inhibition of growth at 10 µM (NCI/ADR-RES): 55.9%; inhibition of growth at 10 µM (HCC 2998): 84.4%; inhibition of growth at 10 µM (NCI-H23): 54.7%

Q: Which MIC (Pseudomonas aeruginosa [9]) does the source give for `Cn1c(N2CCN(Cc3ccccc3)CC2)nc(-c2ccccc2)c(C#N)c1=O` here?
A: 125 µg/mL (≈ 324 µM)

Q: What about the zone of inhibition at 1000 µg/mL (Candida albicans [3]) of the same molecule?
A: 22 mm

Q: And the zone of inhibition at 1000 µg/mL (Shigella flexneri [4])?
A: 17 mm

Q: And the zone of inhibition at 1000 µg/mL (Staphylococcus aureus [5])?
A: 17 mm

Q: What about the zone of inhibition at 1000 µg/mL (Pseudomonas aeruginosa [6]) of the same molecule?
A: 18 mm

Q: And the inhibition of growth at 10 µM (UO-31)?
A: 49.1%

Q: What about the inhibition of growth at 10 µM (OVCAR-8) of the same molecule?
A: 54.6%

Q: Which inhibition of growth at 10 µM (RPMI-8226) does the source give for `N#Cc1c(N2CCOCC2)nc(=S)[nH]c1-c1ccco1` here?
A: 57%

Q: And the inhibition of growth at 10 µM (CCRF-CEM)?
A: 50.4%

Q: And the Activity (Pseudomonas aeruginosa [10])?
A: 60%

Q: And the Activity (Shigella flexneri [7])?
A: 60%

Q: What about the MIC (Shigella flexneri [8]) of the same molecule?
A: 125 µg/mL (≈ 434 µM)

Q: And the zone of inhibition at 1000 µg/mL (Candida albicans [3])?
A: 22 mm

Q: What about the zone of inhibition at 1000 µg/mL (Shigella flexneri [4]) of the same molecule?
A: 22 mm

Q: And the zone of inhibition at 1000 µg/mL (Staphylococcus aureus [5])?
A: 15 mm

Q: And the zone of inhibition at 1000 µg/mL (Pseudomonas aeruginosa [6])?
A: 16 mm

Q: And the inhibition of growth at 10 µM (T47D)?
A: 81.1%

Q: What about the inhibition of growth at 10 µM (NCI/ADR-RES) of the same molecule?
A: 59.8%

Q: And the inhibition of growth at 10 µM (PC-3)?
A: 57.4%

Q: And the inhibition of growth at 10 µM (MCF7)?
A: 73.3%

Q: And the inhibition of growth at 10 µM (TK-10)?
A: 52.9%

Q: What about the inhibition of growth at 10 µM (CAKI-1) of the same molecule?
A: 41.8%

Q: And the inhibition of growth at 10 µM (A498)?
A: 101%

Q: What about the inhibition of growth at 10 µM (SK-OV-3) of the same molecule?
A: 45%

Q: And the inhibition of growth at 10 µM (IGROV-1)?
A: 79.3%

Q: What about the inhibition of growth at 10 µM (UACC-62) of the same molecule?
A: 56.7%

Q: What about the inhibition of growth at 10 µM (SK-MEL-2) of the same molecule?
A: 63%

Q: And the inhibition of growth at 10 µM (M14)?
A: 60.2%

Q: And the inhibition of growth at 10 µM (Malme-3M)?
A: 97.8%

Q: And the inhibition of growth at 10 µM (SNB-75)?
A: 84.1%

Q: And the inhibition of growth at 10 µM (SF-295)?
A: 52.6%

Q: And the inhibition of growth at 10 µM (HCC 2998)?
A: 121%

Q: And the inhibition of growth at 10 µM (NCI-H522)?
A: 50.4%

Q: And the inhibition of growth at 10 µM (NCI-H460)?
A: 49.9%

Q: What about the inhibition of growth at 10 µM (HOP-92) of the same molecule?
A: 112%

Q: What about the inhibition of growth at 10 µM (HOP-62) of the same molecule?
A: 64.2%

Q: And the inhibition of growth at 10 µM [11]?
A: 51.2%

Q: And the inhibition of growth at 10 µM (SR)?
A: 82.2%

Q: For `N#Cc1c(-c2ccccc2)nc(SCC(=O)Nc2ccc(Cl)cc2)[nH]c1=O`, which MIC (Candida albicans [12]) is on record?
A: 125 µg/mL (≈ 315 µM)

Q: And the Activity (Candida albicans [13])?
A: 75%

Q: What about the MIC (Pseudomonas aeruginosa [9]) of the same molecule?
A: 125 µg/mL (≈ 315 µM)

Q: And the MIC (Staphylococcus aureus [2])?
A: 3.91 µg/mL (≈ 9.85 µM)

Q: And the zone of inhibition at 1000 µg/mL (Candida albicans [3])?
A: 30 mm

Q: What about the zone of inhibition at 1000 µg/mL (Shigella flexneri [4]) of the same molecule?
A: 17 mm

Q: And the zone of inhibition at 1000 µg/mL (Staphylococcus aureus [5])?
A: 20 mm

Q: And the zone of inhibition at 1000 µg/mL (Pseudomonas aeruginosa [6])?
A: 22 mm

Q: What about the inhibition of growth at 10 µM (M14) of the same molecule?
A: 45%

Q: What about the inhibition of growth at 10 µM (HCC 2998) of the same molecule?
A: 84.4%

— ChEMBL document CHEMBL2413060, “Synthesis, biological evaluation and molecular docking studies of some pyrimidine derivatives” (2013)
